ChEMBL document CHEMBL5257059, “Pyridine-Based 1,2,4-Triazolo-Tethered Indole Conjugates Potentially Affecting TNKS and PI3K in Colorectal Cancer” (ACS Med Chem Lett, 2023)
One block for each compound: values may come before it. Calls of active or inactive are those of the source. No cut-off for these calls is given here.

How the values were obtained:
HT-29 [1] = assay: Induction of cell cycle arrest in human HT-29 cells assessed as accumulation of cells at G2/M phase at 4 uM incubated for 24 hrs by RNase/PI staining based flow cytometry analysis (reference value: 23.695 %); type: functional
HT-29 [2] = assay: Induction of cell cycle arrest in human HT-29 cells assessed as accumulation of cells at subG1 phase at 4 uM incubated for 24 hrs by RNase/PI staining based flow cytometry analysis (reference value: 1.798%); type: functional
HT-29 [3] = assay: Induction of mitochondrial ROS generation in human HT-29 cells at 4 uM by MitoSOX red dye based flow cytometry analysis; type: functional, cell-based
How it was run: (§1)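 Mitochondrial superoxide in HT-29 cells was read with the mitochondria-localizing MitoSOX Red probe after treatment at 1, 2 or 4 μM. Flow cytometry histograms were acquired on 10,000 cells, and results were expressed as mean fluorescence intensity. Versus control, significance was tested by one-way ANOVA with Tukey's post hoc test.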

HT-29 [4] = assay: Downregulation of beta-catenin protein expression in human HT-29 cells at 4 uM by immunostaining based confocal microscopic analysis; type: functional, cell-based
HT-29 [5] = assay: Downregulation of TAB-182 protein expression in human HT-29 cells at 4 uM by immunostaining based confocal microscopic analysis; type: functional, cell-based
[6] = biological target: Phosphatidylinositol 3-kinase regulatory subunit alpha (Homo sapiens) (UniProt P27986); assay: Inhibition of PI3K-P85 phosphorylation in human HT-29 cells at 4 uM incubated for 72 hrs by Western blot analysis; type: cell-based
[7] = biological target: Glycogen synthase kinase-3 beta (Homo sapiens) (UniProt P49841); assay: Inhibition of GSK3beta phosphorylation in human HT-29 cells at 4 uM incubated for 72 hrs by Western blot analysis; type: cell-based
HT-29 [8] = assay: Inhibition of APC protein expression in human HT-29 cells at 4 uM incubated for 72 hrs by Western blot analysis; type: functional, cell-based
HT-29 [9] = assay: Inhibition of AXIN-1 protein expression in human HT-29 cells at 4 uM incubated for 72 hrs by Western blot analysis; type: functional, cell-based
HT-29 [10] = assay: Inhibition of AXIN-2 protein expression in human HT-29 cells at 4 uM incubated for 72 hrs by Western blot analysis; type: functional, cell-based
HT-29 [11] = assay: Inhibition of TAB-182 protein expression in human HT-29 cells at 4 uM incubated for 72 hrs by Western blot analysis; type: functional, cell-based
HT-29 [12] = assay: Inhibition of GSK-3beta protein expression in human HT-29 cells at 4 uM incubated for 72 hrs by Western blot analysis; type: functional, cell-based
HT-29 [13] = assay: Inhibition of phosphorylated PI3K-p85 protein expression in human HT-29 cells at 4 uM incubated for 72 hrs by Western blot analysis; type: functional, cell-based
HT-29 [14] = assay: Inhibition of PI3K-p85 protein expression in human HT-29 cells at 4 uM incubated for 72 hrs by Western blot analysis; type: functional, cell-based
HT-29 [15] = assay: Inhibition of AKT protein expression in human HT-29 cells at 4 uM incubated for 72 hrs by Western blot analysis; type: functional, cell-based
HT-29 [16] = assay: Induction of cell cycle arrest in human HT-29 cells assessed as accumulation of cells at S phase at 1 uM incubated for 24 hrs by RNase/PI staining based flow cytometry analysis (reference value: 17.934 %); type: functional
HT-29 [17] = assay: Induction of cell cycle arrest in human HT-29 cells assessed as accumulation of cells at G2/M phase at 1 uM incubated for 24 hrs by RNase/PI staining based flow cytometry analysis (reference value: 23.695 %); type: functional
HT-29 [18] = assay: Induction of cell cycle arrest in human HT-29 cells assessed as accumulation of cells at subG1 phase at 1 uM incubated for 24 hrs by RNase/PI staining based flow cytometry analysis (reference value: 1.798%); type: functional
HT-29 [19] = assay: Induction of apoptosis in human HT29 cells assessed as increase in late apoptotic cells at 1 uM incubated for 24 hrs by annexin V/PI staining based flow cytometry analysis; type: functional, cell-based
How it was run: (§2)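 Annexin/PI double staining of HT-29 cells after 24 h exposure at 1, 2 or 4 μM. Flow cytometry gated early apoptotic, late apoptotic and necrotic populations, reported as % of cells. Comparison to untreated control used two-way ANOVA followed by Tukey's post hoc analysis.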

HT-29 [20] = assay: Induction of ROS generation in human HT-29 cells at 1 uM by CM-H2DCFDA fluorescent probe based flow cytometry analysis (reference value: 0.528%); type: functional
HT-29 [21] = assay: Induction of mitochondrial ROS generation in human HT-29 cells at 1 uM by MitoSOX red dye based flow cytometry analysis; type: functional, cell-based; how it was run: as §1
HT-29 [22] = assay: Inhibition of APC protein expression in human HT-29 cells at 1 uM incubated for 72 hrs by Western blot analysis; type: functional, cell-based
HT-29 [23] = assay: Inhibition of AXIN-2 protein expression in human HT-29 cells at 1 uM incubated for 72 hrs by Western blot analysis; type: functional, cell-based
HT-29 [24] = assay: Inhibition of beta-actin protein expression in human HT-29 cells at 1 uM incubated for 72 hrs by Western blot analysis; type: functional, cell-based
HT-29 [25] = assay: Inhibition of PI3K-p85 protein expression in human HT-29 cells at 1 uM incubated for 72 hrs by Western blot analysis; type: functional, cell-based
HT-29 [26] = assay: Inhibition of pan-AKT protein expression in human HT-29 cells at 1 uM incubated for 72 hrs by Western blot analysis; type: functional, cell-based
HT-29 [27] = assay: Inhibition of AKT protein expression in human HT-29 cells at 1 uM incubated for 72 hrs by Western blot analysis; type: functional, cell-based
HT-29 [28] = assay: Induction of mitochondrial damage in human HT-29 cells assessed as increase in monomer formation at 2 uM incubated for 24 hrs by JC-1 staining based flow cytometry analysis; type: functional, cell-based
How it was run: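 HT-29 cells exposed 24 h to test agent at 1, 2 or 4 μM, then stained with JC-1. Flow cytometry scored the % of cells in JC-1 aggregate versus monomer populations. Treated groups were compared with untreated control by two-way ANOVA with Tukey's post hoc test.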

HT-29 [29] = assay: Induction of apoptosis in human HT29 cells assessed as increase in early apoptotic cells at 2 uM incubated for 24 hrs by annexin V/PI staining based flow cytometry analysis; type: functional, cell-based; how it was run: as §2
HT-29 [30] = assay: Induction of ROS generation in human HT-29 cells at 2 uM by CM-H2DCFDA fluorescent probe based flow cytometry analysis (reference value: 0.528%); type: functional
HT-29 [31] = assay: Downregulation of TAB-182 protein expression in human HT-29 cells at 2 uM by immunostaining based confocal microscopic analysis; type: functional, cell-based
[32] = biological target: 182 kDa tankyrase-1-binding protein (Homo sapiens) (UniProt Q9C0C2); assay: Inhibition of TAB-182 phosphorylation in human HT-29 cells at 2 uM incubated for 72 hrs by Western blot analysis; type: cell-based
HT-29 [33] = assay: Inhibition of beta-actin protein expression in human HT-29 cells at 2 uM incubated for 72 hrs by Western blot analysis; type: functional, cell-based
HT-29 [34] = assay: Inhibition of TAB-182 protein expression in human HT-29 cells at 2 uM incubated for 72 hrs by Western blot analysis; type: functional, cell-based
HT-29 [35] = assay: Inhibition of phosphorylated GSK-3beta protein expression in human HT-29 cells at 2 uM incubated for 72 hrs by Western blot analysis; type: functional, cell-based
HT-29 [36] = assay: Inhibition of phosphorylated PI3K-p85 protein expression in human HT-29 cells at 2 uM incubated for 72 hrs by Western blot analysis; type: functional, cell-based

182 kDa tankyrase-1-binding protein (Homo sapiens), sequence (Q9C0C2 whole entry): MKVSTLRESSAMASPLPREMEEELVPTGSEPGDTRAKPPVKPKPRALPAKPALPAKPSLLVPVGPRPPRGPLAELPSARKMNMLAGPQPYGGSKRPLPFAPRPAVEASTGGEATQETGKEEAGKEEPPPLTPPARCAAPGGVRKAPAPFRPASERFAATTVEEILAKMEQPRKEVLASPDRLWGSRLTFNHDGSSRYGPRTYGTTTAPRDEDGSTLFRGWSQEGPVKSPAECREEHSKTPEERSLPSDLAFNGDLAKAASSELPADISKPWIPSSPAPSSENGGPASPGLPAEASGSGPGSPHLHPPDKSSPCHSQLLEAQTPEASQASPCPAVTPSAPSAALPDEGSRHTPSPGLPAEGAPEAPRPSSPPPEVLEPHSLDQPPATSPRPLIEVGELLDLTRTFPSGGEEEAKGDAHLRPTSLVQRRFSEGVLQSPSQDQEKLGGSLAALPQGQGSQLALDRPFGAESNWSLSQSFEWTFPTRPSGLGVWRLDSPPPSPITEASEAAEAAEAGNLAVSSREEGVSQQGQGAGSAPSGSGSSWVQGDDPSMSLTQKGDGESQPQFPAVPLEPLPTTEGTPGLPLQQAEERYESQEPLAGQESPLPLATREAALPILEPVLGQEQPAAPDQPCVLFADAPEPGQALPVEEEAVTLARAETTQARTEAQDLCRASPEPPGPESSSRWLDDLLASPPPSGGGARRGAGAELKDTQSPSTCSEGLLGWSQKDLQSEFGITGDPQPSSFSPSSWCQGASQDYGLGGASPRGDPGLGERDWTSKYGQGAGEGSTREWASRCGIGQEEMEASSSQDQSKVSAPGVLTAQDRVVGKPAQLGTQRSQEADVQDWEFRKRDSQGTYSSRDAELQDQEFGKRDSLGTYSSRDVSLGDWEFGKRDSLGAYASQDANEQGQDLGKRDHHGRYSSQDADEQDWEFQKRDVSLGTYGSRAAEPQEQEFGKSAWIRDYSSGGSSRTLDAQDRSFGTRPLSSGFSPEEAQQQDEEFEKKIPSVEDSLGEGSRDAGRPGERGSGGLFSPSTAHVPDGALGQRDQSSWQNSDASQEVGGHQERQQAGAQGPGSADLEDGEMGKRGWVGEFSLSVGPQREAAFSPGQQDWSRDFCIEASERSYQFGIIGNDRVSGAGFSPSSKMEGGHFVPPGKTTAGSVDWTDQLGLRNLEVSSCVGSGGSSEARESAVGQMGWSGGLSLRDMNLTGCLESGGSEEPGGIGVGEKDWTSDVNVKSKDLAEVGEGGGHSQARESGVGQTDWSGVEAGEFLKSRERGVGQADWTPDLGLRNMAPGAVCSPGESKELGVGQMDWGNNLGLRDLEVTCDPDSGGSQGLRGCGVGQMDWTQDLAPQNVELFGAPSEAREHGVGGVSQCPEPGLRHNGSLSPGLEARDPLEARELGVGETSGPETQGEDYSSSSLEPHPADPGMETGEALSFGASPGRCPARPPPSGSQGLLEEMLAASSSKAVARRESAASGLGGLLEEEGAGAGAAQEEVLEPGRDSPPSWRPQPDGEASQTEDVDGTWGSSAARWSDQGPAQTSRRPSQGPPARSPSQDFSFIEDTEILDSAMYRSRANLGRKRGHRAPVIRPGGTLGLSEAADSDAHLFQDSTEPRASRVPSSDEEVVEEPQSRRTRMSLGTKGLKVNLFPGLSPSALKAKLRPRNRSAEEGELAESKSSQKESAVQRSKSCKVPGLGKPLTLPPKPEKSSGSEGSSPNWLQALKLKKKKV
Glycogen synthase kinase-3 beta (Homo sapiens), sequence (P49841 whole entry, looked up): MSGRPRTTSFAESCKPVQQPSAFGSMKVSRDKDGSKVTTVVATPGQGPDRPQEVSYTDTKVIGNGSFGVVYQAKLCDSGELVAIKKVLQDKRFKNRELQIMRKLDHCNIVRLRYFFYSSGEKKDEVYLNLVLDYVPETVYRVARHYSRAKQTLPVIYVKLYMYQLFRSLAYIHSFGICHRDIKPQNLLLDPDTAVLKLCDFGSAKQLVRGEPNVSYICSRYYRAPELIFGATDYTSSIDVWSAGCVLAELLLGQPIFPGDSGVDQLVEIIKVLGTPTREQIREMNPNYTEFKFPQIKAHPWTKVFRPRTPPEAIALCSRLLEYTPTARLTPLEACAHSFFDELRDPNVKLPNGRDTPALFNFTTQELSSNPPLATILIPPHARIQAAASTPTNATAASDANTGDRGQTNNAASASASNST
Phosphatidylinositol 3-kinase regulatory subunit alpha (Homo sapiens), sequence (P27986 whole entry): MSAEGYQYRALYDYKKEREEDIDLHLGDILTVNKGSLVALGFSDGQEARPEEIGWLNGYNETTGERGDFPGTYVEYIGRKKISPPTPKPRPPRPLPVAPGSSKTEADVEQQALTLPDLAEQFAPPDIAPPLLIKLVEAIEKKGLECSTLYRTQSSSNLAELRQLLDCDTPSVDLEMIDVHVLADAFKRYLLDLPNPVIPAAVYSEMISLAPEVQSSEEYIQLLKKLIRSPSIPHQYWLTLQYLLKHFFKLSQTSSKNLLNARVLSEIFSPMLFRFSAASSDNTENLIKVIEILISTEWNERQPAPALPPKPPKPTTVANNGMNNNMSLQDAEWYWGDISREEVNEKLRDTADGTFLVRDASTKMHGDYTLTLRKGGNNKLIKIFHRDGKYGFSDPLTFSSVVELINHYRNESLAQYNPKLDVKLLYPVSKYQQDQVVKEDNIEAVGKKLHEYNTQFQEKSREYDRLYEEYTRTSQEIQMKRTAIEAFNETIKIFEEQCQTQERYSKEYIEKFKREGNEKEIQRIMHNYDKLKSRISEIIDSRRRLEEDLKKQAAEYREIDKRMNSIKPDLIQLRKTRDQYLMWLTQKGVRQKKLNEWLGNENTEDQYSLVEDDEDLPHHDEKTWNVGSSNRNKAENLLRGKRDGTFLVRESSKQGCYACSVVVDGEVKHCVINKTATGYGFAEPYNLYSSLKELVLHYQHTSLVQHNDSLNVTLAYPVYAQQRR

inhibition [6]: Active
inhibition [7]: Active
Structure (SMILES): COc1cccc(-n2c(SCCc3c[nH]c4ccccc34)nnc2-c2ccncc2)c1
Activity (HT-29 [1]): 22.943%
Activity (HT-29 [2]): 2.668%
Activity (HT-29 [3]): Active
Activity (HT-29 [4]): Active
Activity (HT-29 [5]): Active
inhibition (HT-29 [8]): Active
inhibition (HT-29 [9]): Active
inhibition (HT-29 [10]): Active
inhibition (HT-29 [11]): Active
inhibition (HT-29 [12]): Active
inhibition (HT-29 [13]): Active
inhibition (HT-29 [14]): Active
inhibition (HT-29 [15]): Active

Structure (SMILES): COc1ccc(-n2c(SCCc3c[nH]c4ccccc34)nnc2-c2ccncc2)cc1
Activity (HT-29 [16]): 9.899%
Activity (HT-29 [17]): 22.841%
Activity (HT-29 [18]): 1.225%
Activity (HT-29 [19]): Active
Activity (HT-29 [20]): 15.334%
Activity (HT-29 [21]): Active
inhibition (HT-29 [22]): Active
inhibition (HT-29 [23]): Active
inhibition (HT-29 [24]): Active
inhibition (HT-29 [25]): Active
inhibition (HT-29 [26]): Active
inhibition (HT-29 [27]): Active

inhibition [32]: Active
Structure (SMILES): Fc1ccccc1-n1c(SCCc2c[nH]c3ccccc23)nnc1-c1ccncc1
Activity (HT-29 [28]): Active
Activity (HT-29 [29]): Active
Activity (HT-29 [30]): 1.526%
Activity (HT-29 [31]): Active
inhibition (HT-29 [33]): Active
inhibition (HT-29 [34]): Active
inhibition (HT-29 [35]): Active
inhibition (HT-29 [36]): Active
